The values below come from ChEMBL document CHEMBL1148438, “Discovery of a new family of inhibitors of human cytomegalovirus (HCMV) based upon lipophilic alkyl furano pyrimidine dideoxy nucleosides: action via a novel non-nucleosidic mechanism” (J Med Chem, 2004).

The subject of experiment [1] is HEL. Kind of experiment: Cytostatic concentration required to inhibit HEL cell proliferation measured at day 4. To be noted: Homo sapiens, 96 h. The class given is functional. In short, it runs like this:
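Growing, subconfluent HEL cells were exposed to different compound concentrations, then trypsinized and counted with a Coulter counter. The 50% value was the concentration reducing cell number by 50% relative to untreated cells.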

The test system of experiment [2] is HEL. Kind of experiment: Minimal cytotoxic concentration required to cause a microscopically visible alteration of HEL cell morphology as measured at day 7 postinfection. The following applies: Homo sapiens, 168 h. The class given is functional. In short, it runs like this: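 MCC was assessed within the antiviral assay on confluent HEL monolayers exposed to varying compound concentrations. It was taken at day 7 as the lowest concentration giving microscopically visible cytotoxicity (altered morphology).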

Experiment [3] has as its system HEL. Kind of experiment: Effective concentration required to inhibit HCMV Davis strain-induced cytopathicity in human embryonic lung (HEL) fibroblast cell cultures at day 7 of postinfection. The following applies: 168 h. The class given is functional, cell-based. The gist of the method: (§1)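 Confluent HEL fibroblast monolayers were infected with 100 PFU of HCMV per well and adsorbed for 1-2 h. Residual virus was removed, and cells were kept in MEM with 2% inactivated FCS, 1% L-glutamine and 0.3% sodium bicarbonate plus varying compound concentrations. Cytopathicity was scored at day 7, and EC50 was the concentration reducing virus-induced CPE by 50% versus untreated control.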
(Cytopathic effects are the visible damage that an infection or toxin causes in cultured cells.)

Experiment [4] relates to HEL. As to the kind of experiment: Effective concentration required to inhibit HCMV AD169 strain-induced cytopathicity in human embryonic lung (HEL) fibroblast cell cultures at day 7 of postinfection. The class given is functional, cell-based. The following applies: 168 h. In short, it runs like this: as §1

The term CC50 denotes the concentration giving 50% cytotoxicity. By EC50 is commonly meant the midpoint of the concentration-response curve. Read a low EC50 as higher potency in that assay. Consider `CCCCCCc1cc2cn(C3CCC(CO)O3)c(=O)nc2o1` (stereo not drawn), for which the CC50 in the experiment on HEL [1] was 143 µM. The MCC in the experiment on HEL [2] amounted to 200 µM. The EC50 is above 50 µM in the experiment on HEL [3] and 32 µM with HEL [4].
For `CCCCCCCCCCCc1cc2cn(C3CCC(CO)O3)c(=O)nc2o1` (stereo not drawn), in the experiment on HEL [1], the CC50 is above 200 µM. Besides, the MCC in the experiment on HEL [2] amounted to 50 µM. For the same molecule, the results for the EC50 in the experiment with HEL [3] and in the experiment with HEL [4] were 1.2 µM and 1.4 µM, respectively.
`Nc1nc2c(ncn2COC(CO)CO)c(=O)[nH]1` [GANCICLOVIR] registered a CC50 in the experiment with HEL [1] above 150 µM. In the experiment with HEL [2], this molecule returned an MCC above 150 µM. The EC50 came out at 3.9 µM with HEL [3] and 2.7 µM in the experiment on HEL [4].
As for `CCCCCCCCCc1cc2cn(C3CCC(CO)O3)c(=O)nc2o1` (stereo not drawn), in the experiment with HEL [1], the CC50 was above 200 µM. Also, the MCC in the experiment on HEL [2] was found to be 58 µM. The EC50 in the experiment with HEL [3] was determined as 1.3 µM; in the experiment with HEL [4] it was 1.2 µM.
The matching figures for `CCCCCCCCCCCCc1cc2cn(C3CCC(CO)O3)c(=O)nc2o1` (stereo not drawn): above 200 µM, 200 µM, 5 µM and 3.7 µM.
The matching figures for `O=C(O)P(=O)(O)O` [FOSCARNET]: 500 µM, above 400 µM, 62 µM and 53 µM.
For `CCCCCCCCCCCCCCc1cc2cn(C3CCC(CO)O3)c(=O)nc2o1` (stereo not drawn), in that order: above 200 µM, 200 µM, 40 µM and 25 µM.
Take `CCCCCCCCCCc1cc2cn(C3CCC(CO)O3)c(=O)nc2o1` (stereo not drawn): the CC50 with HEL [1] is above 200 µM. Besides, in the experiment on HEL [2], the MCC was above 20 µM. Moreover, the EC50 with HEL [3] is 3.2 µM; with HEL [4], 2.6 µM.
The matching figures for `CCCCCCCCc1cc2cn(C3CCC(CO)O3)c(=O)nc2o1` (stereo not drawn): 112 µM, 20 µM, 3 µM and 2.5 µM.
As for `Nc1ccn(C[C@@H](CO)OCP(=O)(O)O)c(=O)n1` [CIDOFOVIR], the midpoint of cytotoxicity in the experiment on HEL [1], the CC50, lay at 158 µM. The molecule also registered an MCC in the experiment with HEL [2] above 150 µM.
